Results: ChEMBL document CHEMBL1152997, “Prevalence of and molecular basis for tuberculosis drug resistance in the Republic of Georgia: validation of a QIAplex system for detection of drug resistance-related mutations” (2008)

How the values were obtained:
Assay type in all cases: functional
[1] = tested on: Mycobacterium tuberculosis; assay: Antimycobacterial activity against Mycobacterium tuberculosis clinical isolates from tuberculosis patient assessed as percent resistant isolates at 4 ug/ml by absolute-concentration method
In short: (§1)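 Consecutive clinical M. tuberculosis isolates (196), Tbilisi, Jan–Mar 2006, primary culture on Lowenstein-Jensen medium. Suspension adjusted to 1 McFarland in sterile saline. 0.2 ml was plated onto drug-containing solid medium: a 10-fold dilution series for the 2, 4 and 40 µg/ml media, and a 100-fold dilution for the 0.2 µg/ml medium. Incubation at 37°C, 5–10% CO2, 28 days.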

[2] = tested on: Mycobacterium tuberculosis; assay: Antimycobacterial activity against Mycobacterium tuberculosis clinical isolates from tuberculosis patient assessed as percent resistant isolates at 0.2 ug/ml by absolute-concentration method; in short: as §1
[3] = tested on: Mycobacterium tuberculosis; assay: Antimycobacterial activity against Mycobacterium tuberculosis clinical isolates from tuberculosis patient assessed as percent resistant isolates at 40 ug/ml by absolute-concentration method; in short: as §1
[4] = tested on: Mycobacterium tuberculosis; assay: Antimycobacterial activity against Mycobacterium tuberculosis clinical isolates from tuberculosis patient assessed as percent resistant isolates at 2 ug/ml by absolute-concentration method; in short: as §1

CN[C@@H]1[C@H](O[C@H]2[C@H](O[C@H]3[C@H](O)[C@@H](O)[C@H](N=C(N)N)[C@@H](O)[C@@H]3N=C(N)N)O[C@@H](C)[C@]2(O)C=O)O[C@@H](CO)[C@H](O)[C@H]1O [STREPTOMYCIN]
Activity [1]: 25%

NNC(=O)c1ccncc1 [ISONIAZID]
Activity [2]: 20.9%

CO[C@H]1/C=C/O[C@@]2(C)Oc3c(C)c(O)c4c(O)c(c(/C=N/N5CCN(C)CC5)c(O)c4c3C2=O)NC(=O)/C(C)=C\C=C\[C@H](C)[C@H](O)[C@@H](C)[C@@H](O)[C@@H](C)[C@H](OC(C)=O)[C@@H]1C [RIFAMPIN]
Activity [3]: 9.2%

CC[C@@H](CO)NCCN[C@@H](CC)CO [ETHAMBUTOL]
Activity [4]: 2.6%
